{
  "source": "ChEMBL document CHEMBL5042480",
  "about": "“3CL Protease Inhibitors with an Electrophilic Arylketone Moiety as Anti-SARS-CoV-2 Agents” (J Med Chem, 2022)",
  "key": {"[1]": {"assay": "MRT (total) in overnight-fasted Wistar rat at 0.5 mg/kg, po measured upto 7 hrs by quadrupole mass spectrometry coupled UFLC analysis", "format": "ADME, organism-based", "details": "in vivo", "method_in_brief": "(§1)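 Conscious, freely moving male Wistar rats received compound in saline at 4 mL/kg, either i.v. via jugular vein at 0.1 mg/kg or by oral gavage at 0.5 mg/kg. Cannula blood was sampled up to 7 h and plasma measured by LC-MS/MS. Analysis was noncompartmental (trapezoidal AUC); Cmax and tmax were taken as observed, and t1/2 from log-linear terminal regression over at least 3 points. Mean ± SD, n = 5.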"}, "[2]": {"assay": "Protein binding in rat plasma incubated for 6 hrs by quadrupole mass spectrometry coupled UFLC analysis", "format": "ADME, cell-free", "details": "read-out: PPB"}, "[3]": {"assay": "AUC (0 to 7 hrs) in overnight-fasted Wistar rat at 0.5 mg/kg, po measured upto 7 hrs by quadrupole mass spectrometry coupled UFLC analysis", "format": "ADME, organism-based", "set-up": "route oral, dose 0.5 mg/kg, time <=7", "details": "in vivo", "method_in_brief": "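Male Wistar rats, conscious and unrestrained, were given the compound in saline at 4 mL/kg, either as an i.v. bolus via the left jugular vein or by oral gavage. Heparinized blood was drawn from a cannula at set times up to 7 h and the plasma analysed by LC-MS/MS. AUC0–7 and AUC0–∞ came from noncompartmental trapezoidal analysis; mean ± SD, n = 5.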"}, "[4]": {"assay": "Cmax in overnight-fasted Wistar rat at 0.5 mg/kg, po measured upto 7 hrs by quadrupole mass spectrometry coupled UFLC analysis", "format": "ADME, organism-based", "set-up": "route oral, dose 0.5 mg/kg, time <=7", "details": "in vivo", "method_in_brief": "as §1"}, "[5]": {"assay": "MRT (total) in overnight-fasted Wistar rat at 0.1 mg/kg, iv measured upto 7 hrs by quadrupole mass spectrometry coupled UFLC analysis", "format": "ADME, organism-based", "details": "in vivo", "method_in_brief": "as §1"}, "SARS-CoV-2 [6]": {"tested_on": "SARS-CoV-2", "assay": "Antiviral activity against SARS coronavirus 2 infected in African green monkey Vero cells assessed as blockade of viral proliferation at 25 uM incubated for 48 hrs by cytopathic effect assay", "format": "functional, organism-based", "details": "Severe acute respiratory syndrome coronavirus 2"}, "[7]": {"assay": "Stability in rat plasma assessed as compound degradation incubated for 6 hrs by quadrupole mass spectrometry coupled UFLC analysis", "format": "ADME, cell-free", "method_in_brief": "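Compound at 1 μM was incubated in rat plasma at 37 °C for 0, 1, 2 and 6 h. Remaining concentration was measured by LC/MS/MS.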"}, "[8]": {"assay": "Drug metabolism in rat hepatocytes assessed as amide hydrolysis mediated HC-6 metabolite formation at 10 uM incubated upto 2 hrs by LC/UV/MS analysis", "format": "ADME, cell-based, Hepatocyte", "method_in_brief": "(§2)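 Hepatocytes were suspended at 6 × 10^5 viable cells/mL in KHB buffer and given compound at 10 μM. Incubation was 0 and 2 h at 37 °C under 5% CO2, stopped with acetonitrile. After centrifugation, supernatant metabolites were analysed by LC/UV/MS.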"}, "Cytochrome P450 1A2": {"molecular_target": "T1, Cytochrome P450 1A2 (Homo sapiens, UniProt P05177)", "T1 sequence (P05177 whole entry)": "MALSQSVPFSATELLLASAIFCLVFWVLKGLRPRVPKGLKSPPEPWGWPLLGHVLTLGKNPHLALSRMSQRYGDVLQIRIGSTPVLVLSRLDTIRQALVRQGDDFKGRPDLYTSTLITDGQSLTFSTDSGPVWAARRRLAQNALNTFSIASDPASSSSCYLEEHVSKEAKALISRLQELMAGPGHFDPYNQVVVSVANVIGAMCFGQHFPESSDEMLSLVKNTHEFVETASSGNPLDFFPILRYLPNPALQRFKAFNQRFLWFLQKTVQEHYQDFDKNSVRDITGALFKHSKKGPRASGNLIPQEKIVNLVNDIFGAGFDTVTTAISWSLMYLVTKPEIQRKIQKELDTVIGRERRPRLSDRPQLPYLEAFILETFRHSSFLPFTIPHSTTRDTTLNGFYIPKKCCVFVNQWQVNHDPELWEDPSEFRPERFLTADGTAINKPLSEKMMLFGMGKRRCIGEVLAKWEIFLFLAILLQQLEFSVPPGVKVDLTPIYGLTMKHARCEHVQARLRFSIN", "assay": "Inhibition of CYP1A2 in human liver microsome at 10 uM", "format": "toxicity", "details": "microsomes", "method_in_brief": "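Human liver microsomes (0.1 mg protein/mL) were mixed with compound at 10 μM and probe substrates in phosphate buffer pH 7.4: tacrine (CYP1A2), paclitaxel (2C8), tolbutamide (2C9), dextromethorphan (2D6) and midazolam (3A4). Reactions were started with an NADPH-generating system, run 10 min at 37 °C and stopped with acetonitrile. Metabolites were measured by LC/MS/MS and activity expressed as % remaining versus the no-inhibitor control.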"}, "[9]": {"assay": "Drug metabolism in rat hepatocytes assessed as amide hydrolysis mediated HC-7 metabolite formation at 10 uM incubated upto 2 hrs by LC/UV/MS analysis", "format": "ADME, cell-based, Hepatocyte", "method_in_brief": "as §2"}, "SARS-CoV-2 [10]": {"tested_on": "SARS-CoV-2", "assay": "Antiviral activity against SARS coronavirus 2 infected in African green monkey Vero cells assessed as reduction in total viral RNA upto 25 uM measured after 24 hrs post-infection by qRT-PCR analysis", "format": "functional, organism-based", "details": "Severe acute respiratory syndrome coronavirus 2, dose microM <=25, time 24.0 hrs", "method_in_brief": "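Total viral RNA in treated, SARS-CoV-2-infected Vero cells was quantified by qPCR. Values are mean ± SEM of three independent experiments.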"}, "TK6": {"tested_on": "TK6", "assay": "Mutagenicity against human TK6 cells assessed as induction of micronuclei formation by Micro-flow assay", "format": "toxicity, cell-based", "method_in_brief": "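Human TK6 lymphoblastoid cells were treated either 3 h with 1% S9 followed by 21 h recovery, or continuously for 24 h without S9, at 37 °C under 5% CO2. Relative population doubling was used for cytotoxicity. Positive controls were cyclophosphamide and mitomycin C.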"}, "[11]": {"assay": "Volume of distribution in overnight-fasted Wistar rat at 0.1 mg/kg, iv measured upto 7 hrs by quadrupole mass spectrometry coupled UFLC analysis", "format": "ADME, organism-based", "details": "in vivo", "method_in_brief": "as §1"}, "[12]": {"assay": "Drug metabolism in rat hepatocytes assessed as amide hydrolysis mediated HC-5 metabolite formation at 10 uM incubated upto 2 hrs by LC/UV/MS analysis", "format": "ADME, cell-based, Hepatocyte", "method_in_brief": "as §2"}, "[13]": {"assay": "Tmax in overnight-fasted Wistar rat at 0.5 mg/kg, po measured upto 7 hrs by quadrupole mass spectrometry coupled UFLC analysis", "format": "ADME, organism-based", "details": "in vivo", "method_in_brief": "as §1"}, "[14]": {"assay": "Drug metabolism in human hepatocytes assessed as amide hydrolysis mediated HC-7 metabolite formation at 10 uM incubated upto 2 hrs by LC/UV/MS analysis", "format": "ADME, cell-based, Hepatocyte", "method_in_brief": "as §2"}, "[15]": {"assay": "Drug metabolism in human hepatocytes assessed as amide hydrolysis mediated HC-5 metabolite formation at 10 uM incubated upto 2 hrs by LC/UV/MS analysis", "format": "ADME, cell-based, Hepatocyte", "method_in_brief": "as §2"}, "[16]": {"assay": "Apparent permeability in human Caco-2 monolayer cells at 1 uM and measured upto 120 mins by LC-MS/MS analysis", "format": "ADME, cell-based", "method_in_brief": "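Caco-2 monolayers were grown 21 days on 3.0 μm-pore inserts. They were preincubated 30 min at 37 °C in HBSS with 10 mM HEPES, pH 7.4, and TEER was checked before and after. Transport of compound at 1 μM was run at 37 °C, quantified by LC-MS/MS, and converted to apparent permeability.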"}, "[17]": {"molecular_target": "Voltage-gated inwardly rectifying potassium channel KCNH2 (Homo sapiens, UniProt Q12809)", "sequence (Q12809 whole entry)": "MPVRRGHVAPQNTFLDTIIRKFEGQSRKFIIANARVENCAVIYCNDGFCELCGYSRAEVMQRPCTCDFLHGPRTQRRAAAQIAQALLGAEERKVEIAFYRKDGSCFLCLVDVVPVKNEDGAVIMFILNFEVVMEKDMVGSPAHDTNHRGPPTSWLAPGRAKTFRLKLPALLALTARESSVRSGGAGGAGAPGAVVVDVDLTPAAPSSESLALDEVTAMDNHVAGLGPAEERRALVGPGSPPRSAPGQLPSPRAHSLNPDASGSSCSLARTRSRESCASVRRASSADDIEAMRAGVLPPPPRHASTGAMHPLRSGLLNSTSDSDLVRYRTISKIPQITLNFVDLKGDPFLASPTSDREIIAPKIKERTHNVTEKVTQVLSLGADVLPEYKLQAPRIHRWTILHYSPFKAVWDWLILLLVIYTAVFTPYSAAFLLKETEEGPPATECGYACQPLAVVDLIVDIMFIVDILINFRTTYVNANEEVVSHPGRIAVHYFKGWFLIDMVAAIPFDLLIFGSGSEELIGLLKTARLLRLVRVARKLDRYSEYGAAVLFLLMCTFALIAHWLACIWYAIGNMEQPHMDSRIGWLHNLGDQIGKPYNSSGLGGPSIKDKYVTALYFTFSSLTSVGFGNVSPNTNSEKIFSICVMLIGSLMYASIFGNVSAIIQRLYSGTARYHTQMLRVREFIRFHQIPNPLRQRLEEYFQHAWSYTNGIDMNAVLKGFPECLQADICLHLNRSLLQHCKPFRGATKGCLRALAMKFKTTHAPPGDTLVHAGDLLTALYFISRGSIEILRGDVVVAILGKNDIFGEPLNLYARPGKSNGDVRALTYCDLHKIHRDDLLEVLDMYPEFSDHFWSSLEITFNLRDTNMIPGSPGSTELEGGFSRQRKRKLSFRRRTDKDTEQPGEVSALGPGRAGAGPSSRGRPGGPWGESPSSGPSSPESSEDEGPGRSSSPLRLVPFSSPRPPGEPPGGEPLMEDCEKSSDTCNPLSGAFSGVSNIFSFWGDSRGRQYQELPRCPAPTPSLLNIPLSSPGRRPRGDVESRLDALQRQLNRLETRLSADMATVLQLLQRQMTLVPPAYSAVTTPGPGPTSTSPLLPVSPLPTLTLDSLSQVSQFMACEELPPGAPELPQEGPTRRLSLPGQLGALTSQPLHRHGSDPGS", "assay": "Inhibition of hERG expressed in CHO cells at > 100 uM by whole-cell patch-clamp voltage-clamp method", "format": "toxicity, cell-based", "method_in_brief": "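hERG tail current was recorded by automated whole-cell patch clamp in CHO cells stably expressing hERG at room temperature. The pulse was +40 mV for 500 ms, then a ramp to −80 mV, repeated every 5 s. Compound was applied cumulatively at 5 min intervals. Verapamil served as positive control and DMSO as vehicle.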"}},
  "note": "Calls of active or inactive are those of the source. No cut-off for these calls is given here.",
  "data": [
    {"smiles": "COc1cccc2[nH]c(C(=O)N[C@@H](CC(C)C)C(=O)N[C@@H](C[C@@H]3CCNC3=O)C(=O)c3nc4ccccc4s3)cc12", "values": [
      {"measurement": "MRT", "setting": "[1]", "result": 792, "unit": "min"},
      {"measurement": "fraction unbound at 6 h", "setting": "[2]", "result": 0.01},
      {"measurement": "AUC(0-t)", "setting": "[3]", "result": 1.59, "unit": "ng·h/mL"},
      {"measurement": "Cmax", "setting": "[4]", "result": 1.08, "unit": "ng/mL"},
      {"measurement": "MRT", "setting": "[5]", "result": 29.6, "unit": "min"},
      {"measurement": "Activity", "setting": "SARS-CoV-2 [6]", "result": "Active"},
      {"measurement": "Stability", "setting": "[7]", "result": "Stable"},
      {"measurement": "Drug metabolism", "setting": "[8]", "result": "Metabolite_Detected"},
      {"measurement": "inhibition (INH)", "setting": "Cytochrome P450 1A2", "result": "Active"},
      {"measurement": "Drug metabolism", "setting": "[9]", "result": "Metabolite_Detected"},
      {"measurement": "Activity", "setting": "SARS-CoV-2 [10]", "result": "Active"},
      {"measurement": "Activity", "setting": "TK6", "result": "Non-Toxic"},
      {"measurement": "Vd", "setting": "[11]", "result": 3.51, "unit": "L/kg"},
      {"measurement": "Drug metabolism", "setting": "[12]", "result": "Metabolite_Detected"},
      {"measurement": "Tmax", "setting": "[13]", "result": 21, "unit": "min"},
      {"measurement": "Drug metabolism", "setting": "[14]", "result": "Metabolite_Detected"},
      {"measurement": "Drug metabolism", "setting": "[15]", "result": "Metabolite_Detected"},
      {"measurement": "Papp at 2 h, 1 µM", "setting": "[16]", "result": 18.9, "unit": "×10⁻⁶ cm/s"},
      {"measurement": "inhibition (INH)", "setting": "[17]", "result": "Not Active"}
    ]}
  ]
}
